Experimental data collected from several papers.
Protocols differ between the studies behind these lines.
Target: Homeodomain-interacting protein kinase 4 (HIPK4, Homo sapiens, UniProt Q8NE63)
Residues used in one study (Q8NE63 1-616): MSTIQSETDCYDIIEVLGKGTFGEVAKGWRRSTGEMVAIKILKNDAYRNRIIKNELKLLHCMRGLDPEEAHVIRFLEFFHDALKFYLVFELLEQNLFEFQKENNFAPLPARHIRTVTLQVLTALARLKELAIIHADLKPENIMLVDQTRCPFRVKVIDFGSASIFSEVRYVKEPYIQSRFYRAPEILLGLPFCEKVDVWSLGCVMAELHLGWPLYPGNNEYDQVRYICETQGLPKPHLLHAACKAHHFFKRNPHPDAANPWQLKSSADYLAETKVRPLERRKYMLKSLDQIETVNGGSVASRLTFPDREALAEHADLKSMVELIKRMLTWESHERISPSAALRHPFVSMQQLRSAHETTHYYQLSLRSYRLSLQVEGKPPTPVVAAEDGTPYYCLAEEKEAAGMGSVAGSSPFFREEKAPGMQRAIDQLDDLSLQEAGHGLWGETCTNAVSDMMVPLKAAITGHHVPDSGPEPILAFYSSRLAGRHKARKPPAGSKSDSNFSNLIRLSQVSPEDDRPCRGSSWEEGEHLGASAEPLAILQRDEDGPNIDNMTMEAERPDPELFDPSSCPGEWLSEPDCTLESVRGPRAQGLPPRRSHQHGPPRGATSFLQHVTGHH

SMILES	read-out	action	method	tested at	quantity	result
Cc1nn(C)cc1-c1nc2c(N3CCN(Cc4ccc(Cl)cc4)CC3)c(Cl)cnc2[nH]1	binding		competition with immobilised ligand	1 µM	remaining binding	85%
Cn1cc(-c2cccc(N3CCc4c(sc5c4CC(C)(C)C5)C3=O)c2CO)cc(Nc2ccncn2)c1=O	enzyme activity	inhibitor		1 µM	inhibition	11%
Cn1cncc1[C@](O)(COc1ccc(C#N)cc1-c1ccc(OC(F)(F)F)cc1)c1ccc(C#N)cc1	cell-free assay		competition with immobilised ligand	1 µM	remaining binding	86%
O=c1[nH]c2ccccc2n1C1CCN(Cc2ccc(-c3[nH]c4cc5ncnc5cc4nc3-c3ccccc3)cc2)CC1	cell-free assay			0.5 µM	remaining signal	99.3%
Nc1ncc(-c2nc(N3CCOCC3)nc(N3CCOCC3)n2)c(C(F)F)n1	binding		competition with immobilised ligand	10 µM	remaining binding	100%
COc1ncccc1-c1cnn2ccc(N3CCN(C(=O)OC(C)C)CC3)nc12	binding		competition with immobilised ligand	1 µM	remaining binding	99%
CC(C)(C)c1cc(C=C(C#N)C#N)cc(Br)c1O	enzyme activity	inhibitor		0.5 µM	remaining activity	103%
Cn1cc(-c2cc(F)cc(N3CCn4c(cc5c4CCCC5)C3=O)c2CO)cc(Nc2ccc(N3CCN(C4COC4)CC3)cn2)c1=O	enzyme activity	inhibitor		0.1 µM	inhibition	11%
